Screening results: PubChem, Broad Institute
Only some compounds are listed: those with a hit (about 2.6% of all), similar ones and a draw of the others.
FN deposit inh: fibronectin deposition inhibition; AH1F fibroblasts, Alexa488-fibronectin deposition fluorescence, overnight; inhibition, % at 12.6 µM; 350,000 tested, 0.086% active; AID 743247;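 active = mean inhibition across replicates of 30% or more, regardless of how many single replicates reach that level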
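Assay system: AH1F fibroblasts / Quantity: 10000 cells per well / Medium: DMEM plus 2% serum, read in PBS / Reagent: labelled fibronectin 24 nM / Dosing: single dose, pinned / Times: 1 h cell attachment, overnight exposure to compound and label / Signal: fluorescence, ex 485 nm, em 525 nm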
Env fusion inh: HIV envelope-mediated fusion inhibition; HeLa-JRFL Env/CEM21 cell fusion, luciferase; inhibition, % at 12.3 µM; 360,000 tested, 1.1% active;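 active = mean replicate inhibition score of at least 50 and every replicate individually at or above 50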
Vif inh: blocks HIV Vif function; HEK293T cells, Vif self-association by quenched fluorescence, imaging, 24 h; inhibition, % at 7.49 µM; 340,000 tested, 0.35% active; AID 602346; in the data active = inhibition above about 50%, passing the limit was not always enough
miR122 inh: blocks miR-122 activity in Huh7 sensor cells | Huh7 miR-122 Renilla luciferase sensor, 48 h; neutral wells = 0, positive control = 100 | activation (reporter increase), % at 12.5 µM | 340,000 tested, 0.3% active | AID 602342;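 active = mean replicate activation score at least 90 and every replicate individually at or above 90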;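 note: higher luciferase means less miR-122 activity so hits act as miR-122 inhibitors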
Ecoli rRNA inh: inhibits bacterial ribosomal RNA function over humanized ribosomes; GFP signal change (wild-type ribosome), % (concentration not given with the values); E. coli WT GFP vs humanized-ribosome RFP mutants, fluorescence, 24 h; hits give low values; DMSO median 0, no signal -100; 350,000 tested, 1.6% active;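 active = significant combined selectivity score with lowered wild-type GFP, culture density cut under 30%, mutant RFP and density less affected; inactive = any of these conditions unmet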
S100A4 inh HTS: S100A4-myosin IIA interaction inhibition | P26447 | S100A4/TAMRA-MyoIIA peptide fluorescence polarization | inhibition, % at 10.7 µM | 360,000 tested, 0.14% active | AID 652163;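 active = mean inhibition of at least 70% across replicates, with every replicate also reaching that level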
Target sequence (P26447 whole entry, looked up): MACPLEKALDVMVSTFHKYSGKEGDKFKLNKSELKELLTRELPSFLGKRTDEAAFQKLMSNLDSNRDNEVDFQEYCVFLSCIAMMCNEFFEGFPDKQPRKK
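Material: S100A4 monomer protein / Buffer or medium: 50 mM HEPES pH 7.2, 10 mM CaCl2, 100 mM KCl / Times: 5 min incubation before reading / Benchmarks: neutral control DMSO, positive control TFP / Reagent: labelled myosin peptide probe, 5 nM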
A number is an active result; ! = not active in a repeat; [ ] = another dose, or the depositor's remark.

Screening COC(=O)[C@H]1[C@H](CO)[C@H]2Cn3c(ccc(-c4ccccc4)c3=O)[C@H]2N1CC1CCCCC1 returned miR122 inh inactive, Ecoli rRNA inh inactive and S100A4 inh HTS inactive.
For N#CC1(C#N)COC23CCCCC2C1(C#N)C(=N)O3 (stereo unspecified) the results were FN deposit inh inactive, Env fusion inh inactive, Vif inh inactive and miR122 inh inactive.
Cc1nc(Nc2ccccc2Cl)sc1C(=O)Nc1ccccc1 was read as FN deposit inh inactive, Env fusion inh inactive, Vif inh inactive, miR122 inh inactive, Ecoli rRNA inh inactive and S100A4 inh HTS inactive.
COc1ccc(C(=O)NCC2CCN(C(=O)C(=O)c3cc4ccccc4o3)CC2)c(OC)c1 was read as FN deposit inh inactive, Env fusion inh inactive, Ecoli rRNA inh -13.2 and S100A4 inh HTS inactive.
Screening S=C(c1ccc(-c2ccc(Br)cc2)o1)N1CCOCC1 returned FN deposit inh inactive, Env fusion inh inactive, Vif inh inactive, miR122 inh inactive, Ecoli rRNA inh -30 and S100A4 inh HTS inactive.
Screening CC(=O)c1ccc(NC(=O)c2ccc(C)c(Br)c2)cc1 returned FN deposit inh inactive, Env fusion inh inactive, Vif inh inactive, Ecoli rRNA inh inactive and S100A4 inh HTS inactive.
For O=C1c2ccc3c4c(ccc(c24)C(=O)N1NC(=O)C(F)(F)F)CC3 the results were FN deposit inh inactive, Env fusion inh inactive and Vif inh inactive.
O=C1C=CN(C2OC(CO)C(O)C2O)C(=O)C1 (stereo unspecified) was read as Env fusion inh 65, Vif inh inactive, Ecoli rRNA inh inactive and S100A4 inh HTS inactive.
For C[C@@H]1CN([C@@H](C)CO)C(=O)c2cc(NC(=O)CCCCCC(=O)Nc3ccccc3N)ccc2O[C@H]1CN(C)S(=O)(=O)c1ccccc1 the results were Ecoli rRNA inh inactive and S100A4 inh HTS inactive.
`CC(=O)NN1C(=O)c2ccc3c4c(ccc(c24)C1=O)C(=O)N(NC(C)=O)C3=O` gave FN deposit inh inactive, Env fusion inh inactive, Vif inh inactive, Ecoli rRNA inh -22 and S100A4 inh HTS inactive.
For C[C@@H]1CC=CC[C@H](c2ccccc2)NC(=O)[C@@H](Cc2ccccc2)N(C)C(=O)c2ccccc2O1 (mixture of isomers) the results were FN deposit inh inactive and Ecoli rRNA inh inactive.
For COC(=O)[C@@H]1[C@@H](CO)[C@@H]2Cn3c(ccc(/C=C/c4ccccc4)c3=O)[C@@H]2N1C(=O)C1CCCC1 the results were Env fusion inh inactive, Ecoli rRNA inh inactive and S100A4 inh HTS inactive.
O=S(=O)(c1ccc(F)cc1)N(CCO)CC(O)Cn1c2ccccc2c2ccccc21 (stereo unspecified) was read as Env fusion inh 66.0, Vif inh inactive and miR122 inh inactive.
For COc1cccc(C(=O)/C=C/Nc2ccc(S(=O)(=O)Nc3ncccn3)cc2)c1 the results were FN deposit inh inactive, Env fusion inh inactive, Vif inh inactive, Ecoli rRNA inh inactive and S100A4 inh HTS inactive.
O=C(CCC(=O)c1ccc(F)cc1)Nc1cccc(S(=O)(=O)Nc2cccc(Cl)c2)c1 was read as Env fusion inh inactive, Vif inh inactive, Ecoli rRNA inh -41 and S100A4 inh HTS inactive.
Screening Cc1noc(C)c1S(=O)(=O)Nc1cccc2c1O[C@H](CN(C)C(=O)Nc1ccccc1)[C@H](C)CN([C@@H](C)CO)C2=O returned Env fusion inh inactive, miR122 inh inactive, Ecoli rRNA inh inactive and S100A4 inh HTS inactive.
For CN1c2ccc(-c3cccc(F)c3)cc2[C@H]2[C@H](CCN2C(=O)C2CC2)[C@H]1CO the results were FN deposit inh inactive, miR122 inh 100[16.7 µM], Ecoli rRNA inh inactive and S100A4 inh HTS inactive.
